The source of these data is ChEMBL document CHEMBL1250436, “Evaluation of N-substitution in 6,7-benzomorphan compounds” (Bioorg Med Chem, 2010).

For experiment [1], the target named is Delta-type opioid receptor (Rattus norvegicus, UniProt P33533). In words: Displacement of [3H]DPDPE from Sprague-Dawley rat delta opioid receptor by liquid scintillation counting.
The species named for experiment [2] is Rattus norvegicus. Put plainly: Selectivity ratio of Ki for delta opioid receptor in Sprague-Dawley rat brain to Ki for mu opioid receptor in Sprague-Dawley rat brain.
The target in experiment [3] is Mu-type opioid receptor (Rattus norvegicus, UniProt P33535). Put plainly: Displacement of [3H]DAMGO from Sprague-Dawley rat mu opioid receptor by liquid scintillation counting.
Sequence of Mu-type opioid receptor (Rattus norvegicus, UniProt P33535) (P33535 whole entry): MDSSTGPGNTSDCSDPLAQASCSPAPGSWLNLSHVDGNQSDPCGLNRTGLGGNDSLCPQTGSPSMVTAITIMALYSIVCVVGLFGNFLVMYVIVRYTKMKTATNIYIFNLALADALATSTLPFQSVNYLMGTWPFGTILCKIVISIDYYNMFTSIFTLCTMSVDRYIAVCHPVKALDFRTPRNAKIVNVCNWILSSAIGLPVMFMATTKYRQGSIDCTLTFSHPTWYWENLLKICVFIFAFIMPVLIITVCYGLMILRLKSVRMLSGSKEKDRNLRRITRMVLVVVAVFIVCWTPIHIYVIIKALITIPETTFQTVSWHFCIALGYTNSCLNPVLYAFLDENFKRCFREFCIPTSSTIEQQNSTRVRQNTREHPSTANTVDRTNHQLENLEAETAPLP
Experiment [4] concerns the target Kappa-type opioid receptor (Cavia porcellus, UniProt P41144). Put plainly: Displacement of [3H]U69593 from […] kappa opioid receptor in guinea pig cerebella by liquid scintillation counting.
Experiment [5] can be described thus: Selectivity ratio of Ki for kappa opioid receptor in guinea pig cerebella to Ki for mu opioid receptor in Sprague-Dawley rat brain.
Experiment [6] addresses T1, Mu-type opioid receptor (Homo sapiens, UniProt P35372). In words: Agonist activity at mu opioid expressed in HEK293 cells assessed as inhibition of forskolin-stimulated cAMP accumulation at 1 pM to 10 uM relative to control. It counts as functional, cell-based.
In experiment [7] the target is T2, Delta-type opioid receptor (Homo sapiens, UniProt P41143). In words: Agonist activity at delta opioid expressed in HEK293 cells assessed as inhibition of forskolin-stimulated cAMP accumulation. The format is functional, cell-based.
T2 sequence (P41143 whole entry): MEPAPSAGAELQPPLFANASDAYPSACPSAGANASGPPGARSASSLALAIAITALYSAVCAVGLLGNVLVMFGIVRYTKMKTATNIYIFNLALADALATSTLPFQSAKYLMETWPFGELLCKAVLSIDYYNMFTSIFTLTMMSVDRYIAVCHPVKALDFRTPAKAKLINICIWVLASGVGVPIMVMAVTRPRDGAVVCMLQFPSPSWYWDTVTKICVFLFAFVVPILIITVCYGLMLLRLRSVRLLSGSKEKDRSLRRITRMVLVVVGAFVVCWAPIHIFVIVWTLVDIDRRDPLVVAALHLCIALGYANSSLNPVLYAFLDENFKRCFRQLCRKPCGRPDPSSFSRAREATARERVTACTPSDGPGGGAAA
Experiment [8] concerns the target T2, Delta-type opioid receptor. In words: Agonist activity at delta opioid expressed in HEK293 cells assessed as inhibition of forskolin-stimulated cAMP accumulation at 1 pM to 10 uM relative to control. The format is functional, cell-based.
Experiment [9] relates to Rattus norvegicus. In words: Antinociceptive activity in sc dosed Sprague-Dawley rat assessed as thermal-stimulus-induced tail flick latency after 100 mins. The format is functional. The gist of the method: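 Male Sprague–Dawley rats (180–200 g) habituated the day before. Radiant-heat IR on lower third of tail. Basal latency 3–4 s, mean of three readings 5 min apart. Cut-off 10 s. Compound given sc, and latencies read at 20, 40, 60, 80 and 100 min. Blinded. ED50 from linear regression of dose–effect, with 95% confidence limits.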

Experiment [10] deals with T1, Mu-type opioid receptor. In words: Agonist activity at mu opioid expressed in HEK293 cells assessed as inhibition of forskolin-stimulated cAMP accumulation. It counts as functional, cell-based.

Sequence of Delta-type opioid receptor (Rattus norvegicus, UniProt P33533) (P33533 whole entry): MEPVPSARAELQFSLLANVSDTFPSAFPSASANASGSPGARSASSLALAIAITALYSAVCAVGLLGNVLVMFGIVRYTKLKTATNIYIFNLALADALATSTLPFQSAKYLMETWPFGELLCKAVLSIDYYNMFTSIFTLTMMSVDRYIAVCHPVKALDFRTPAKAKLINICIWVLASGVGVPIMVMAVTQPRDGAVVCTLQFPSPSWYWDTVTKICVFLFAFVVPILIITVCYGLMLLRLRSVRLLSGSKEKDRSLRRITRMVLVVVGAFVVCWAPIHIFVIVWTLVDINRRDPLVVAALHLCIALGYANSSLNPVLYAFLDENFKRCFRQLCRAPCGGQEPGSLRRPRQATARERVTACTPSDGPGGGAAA
Sequence of Kappa-type opioid receptor (P41144 whole entry): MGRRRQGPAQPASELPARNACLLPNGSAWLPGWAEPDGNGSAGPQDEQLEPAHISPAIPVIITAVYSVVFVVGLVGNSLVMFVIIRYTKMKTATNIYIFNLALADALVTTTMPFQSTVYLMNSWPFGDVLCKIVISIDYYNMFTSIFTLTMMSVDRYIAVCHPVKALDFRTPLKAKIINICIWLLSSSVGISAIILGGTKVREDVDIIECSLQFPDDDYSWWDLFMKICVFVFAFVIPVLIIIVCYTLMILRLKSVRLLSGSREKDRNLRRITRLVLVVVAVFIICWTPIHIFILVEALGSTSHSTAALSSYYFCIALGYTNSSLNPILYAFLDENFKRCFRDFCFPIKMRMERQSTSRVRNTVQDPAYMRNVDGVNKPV
T1 sequence (P35372 whole entry): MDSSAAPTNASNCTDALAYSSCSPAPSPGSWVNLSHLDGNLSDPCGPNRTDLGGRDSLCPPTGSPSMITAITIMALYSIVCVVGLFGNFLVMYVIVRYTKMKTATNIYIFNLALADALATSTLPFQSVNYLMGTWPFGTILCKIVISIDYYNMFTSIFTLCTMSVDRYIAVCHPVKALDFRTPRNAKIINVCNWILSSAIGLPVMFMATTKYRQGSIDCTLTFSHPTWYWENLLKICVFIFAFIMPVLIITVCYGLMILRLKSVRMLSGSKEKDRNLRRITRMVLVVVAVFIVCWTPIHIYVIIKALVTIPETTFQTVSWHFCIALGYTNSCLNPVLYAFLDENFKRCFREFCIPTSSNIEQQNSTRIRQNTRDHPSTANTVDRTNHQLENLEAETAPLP

For the compound `C[C@H]1CN(CC(=O)Nc2ccccc2)[C@@H]2Cc3ccc(O)cc3[C@]1(C)C2`, the Ki is more than 5000 nM in experiment [1], 722 nM on Mu-type opioid receptor [3] and more than 5000 nM in experiment [4]. The Ratio Ki (in the experiment filed under Rattus norvegicus [2]; in experiment [5]) was more than 6.9 in each case.

In the case of `C[C@H]1CN(CCC(=O)Nc2ccccc2)[C@@H]2Cc3ccc(O)cc3[C@]1(C)C2`, the Ki amounted to 29.1 nM in experiment [1], 0.83 nM on Mu-type opioid receptor [3] and 110 nM in experiment [4]. Besides, the Imax on Mu-type opioid receptor [6] is 73%; in experiment [8], 83%. The values for the Ratio Ki (in the experiment filed under Rattus norvegicus [2]; in experiment [5]) were 33.8 and 132, respectively. The IC50 was determined as 12 nM in [7] and 4.8 nM on Mu-type opioid receptor [10]. In the experiment with Rattus norvegicus [9], the ED50 is 2.03 mg/kg.

Regarding `C[C@H]1CN(CC(=O)N(C)c2ccccc2)[C@@H]2Cc3ccc(O)cc3[C@]1(C)C2`, the Ki was more than 5000 nM in experiment [1], 1370 nM on Mu-type opioid receptor [3] and 339 nM in [4]. Moreover, the results for the Ratio Ki (in the experiment filed under Rattus norvegicus [2]; in experiment [5]) were more than 3.6 and 0.24, respectively.

For the compound `C[C@H]1CN(CC(=O)NC2CCCCC2)[C@@H]2Cc3ccc(O)cc3[C@]1(C)C2`, the results for the Ki (in [1]; on Mu-type opioid receptor [3]; in experiment [4]) were more than 5000 nM, 2930 nM and 612 nM, respectively. In addition, the Ratio Ki in the experiment listed under Rattus norvegicus [2] is more than 1.7; in experiment [5] it was 0.2.

On to `C[C@H]1CN(CCC(=O)NC(C)(C)C)[C@@H]2Cc3ccc(O)cc3[C@]1(C)C2`, for which the Ki in experiment [1] is more than 5000 nM; on Mu-type opioid receptor [3] it was 372 nM; in experiment [4], 422 nM. In addition, the figures for the Ratio Ki (in the experiment listed under Rattus norvegicus [2]; in [5]) were more than 13.4 and 1.1, respectively.

With `CCN(C(=O)CN1C[C@H](C)[C@@]2(C)C[C@H]1Cc1ccc(O)cc12)c1ccccc1`, the Ki was more than 5000 nM in experiment [1], 1120 nM on Mu-type opioid receptor [3] and 335 nM in experiment [4]. Moreover, the Ratio Ki in the experiment filed under Rattus norvegicus [2] is more than 4.4; in experiment [5], 0.29.

For the compound `C[C@H]1CN(CCC(=O)NCC2CCCCC2)[C@@H]2Cc3ccc(O)cc3[C@]1(C)C2`, the Ki in [1] was more than 5000 nM; at Mu-type opioid receptor [3] it was 107 nM; in [4], 134 nM. The values for the Ratio Ki (in the experiment filed under Rattus norvegicus [2]; in experiment [5]) were more than 46.7 and 1.2, respectively.

As to `CN1CC[C@]23c4c5ccc(O)c4O[C@H]2[C@@H](O)C=C[C@H]3[C@H]1C5` [MORPHINE], the ED50 in the experiment with Rattus norvegicus [9] came out at 2.7 mg/kg.

As for `CCN(C(=O)CCN1C[C@H](C)[C@@]2(C)C[C@H]1Cc1ccc(O)cc12)c1ccccc1`, the Ki was more than 5000 nM in experiment [1], 136 nM on Mu-type opioid receptor [3] and 70 nM in experiment [4]. Also, the Ratio Ki is more than 36.7 in the experiment listed under Rattus norvegicus [2] and 0.51 in experiment [5].

Turning to `C[C@H]1CN(CCC(=O)NC2CCCCC2)[C@@H]2Cc3ccc(O)cc3[C@]1(C)C2`, the inhibitory constant (Ki) in [1] is more than 5000 nM; at Mu-type opioid receptor [3], 56 nM; in [4] it was 501 nM. Further, the Ratio Ki in the experiment filed under Rattus norvegicus [2] was more than 89.2; in experiment [5] it was 8.9.

As for `C[C@@H](NC(=O)[C@@H](N)Cc1ccc(O)cc1)C(=O)NCC(=O)N(C)[C@@H](Cc1ccccc1)C(=O)NCCO` [DAMGO], the Ki is 2670 nM in [1] and more than 5000 nM in experiment [4].

With `C[C@H]1CN(CCC(=O)N(C)c2ccccc2)[C@@H]2Cc3ccc(O)cc3[C@]1(C)C2`, the Ki is more than 5000 nM in experiment [1], 65 nM at Mu-type opioid receptor [3] and 261 nM in experiment [4]. Moreover, the Ratio Ki in the experiment listed under Rattus norvegicus [2] was more than 76.9; in experiment [5], 4.

Take `C[C@H]1CN(CCC(=O)NCc2ccccc2)[C@@H]2Cc3ccc(O)cc3[C@]1(C)C2`: the Ki in experiment [1] is more than 5000 nM; on Mu-type opioid receptor [3] it was 105 nM; in experiment [4], 237 nM. In addition, the Ratio Ki in the experiment filed under Rattus norvegicus [2] is more than 47.6; in [5], 2.2.
